The values that follow come from ChEMBL document CHEMBL4043073, “Boronic Acid Modifications Enhance the Anti-Influenza A Virus Activities of Novel Quindoline Derivatives” (J Med Chem, 2017).

SMILES strings stand for the structures. The source made the active and inactive calls. The rule behind the calls is not given here.

In one series the test system is A549. Description: Cytotoxicity against human A549 cells at 20 uM after 48 hrs by resazurin based fluorescence method. In kind it is cell-based. The settings on record: a549, 48 h. An outline of the steps:
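Confluent MDCK, A549 or H1299 cells exposed in triplicate to compound for 48 h at 37 °C (A549/H1299 at 20 μM). Resazurin added to 0.2 mg/mL final for 16 h. Fluorescence read at ex 544 / em 595 nm; viability as % of untreated.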

Series [1] deals with Influenza A virus. The experiment in a line: Antiviral activity against Influenza A virus (A/Puerto Rico/8/34(H1N1)) infected in A549 cells assessed as reduction in localization of viral NP protein in nucleus at 10 uM preincubated with virus at 37 degC for 1 hr followed by viral adsorption at 4 degC for 1 hr and subsequent infection in A549 cells measured at 2 to 4 hrs post infection by FITC-staining based immunofluorescence microscopic method. In kind it is functional, cell-based. The settings on record: A/Puerto Rico/8/1934(H1N1). The procedure, abridged:
(§1)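 PR8 (MOI 1.0) pretreated with 10 μM compound 1 h at 37 °C, adsorbed 1 h at 4 °C, then A549 cells were kept in infecting medium with 10 μM compound. Fixed with 4% paraformaldehyde at 2 or 4 h p.i., permeabilised with Triton X-100 and blocked. Anti-NP plus FITC secondary, confocal imaging; nuclear NP intensity per unit area quantified (n = 30 images).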

Series [2] has as its system Influenza A virus. Description: Antiviral activity against Influenza A virus (A/Puerto Rico/8/34(H1N1)) infected in MDCK cells assessed as reduction in virus titer at 10 uM preincubated with virus for 1 hr followed by viral infection measured after 24 hrs by crystal violet staining based plaque assay. In kind it is functional, cell-based. The conditions noted are these: A/Puerto Rico/8/1934(H1N1). An outline of the steps:
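PR8 (MOI 1.0) preincubated with compound (2.5–10 μM) 1 h at 37 °C, then used to infect MDCK cells. After adsorption, medium with the same compound concentration was added. At 24 h p.i. supernatant virus titer was measured by plaque assay; n = 3.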

Series [3] can be described thus: Antiviral activity against Influenza A virus (A/California/04/2009(H1N1)) infected in MDCK cells assessed as virus yeild reduction preincubated with virus at 37 degC for 1 hr followed by viral infection for 1 hr measured after 3 days by crystal violet staining based plaque assay. Format: functional, cell-based. An outline of the steps: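 Plaque reduction: about 50–100 PFU/well of PR8, Cal09 or Minnesota preincubated with compound (0–10 μM) 1 h at 37 °C. Mixture then adsorbed to MDCK monolayers 1 h at 4 °C. Overlay was DMEM with 1.5% agarose, DEAE-dextran and 1 μg/mL TPCK-trypsin for 3 days at 37 °C. Glutaraldehyde fix, crystal violet stain, plaque count; IC50 derived; n = 4.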

Series [4] concerns Influenza A virus (A/Puerto Rico/8/1934(H1N1)). The experiment in a line: Inhibition of Influenza A virus (A/Puerto Rico/8/34(H1N1)) hemagglutinin mediated chicken erythrocytes aggregation at 10 uM after 60 mins by hemagglutination test. In kind it is cell-based. The procedure, abridged: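 Hemagglutination inhibition: PR8-induced aggregation of chicken erythrocytes tested with 10 μM compound; anti-HA antibody (0.625–5 μg/mL) as comparator.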

Series [5] has as its system Influenza A virus. The experiment in a line: Antiviral activity against Influenza A virus (A/Puerto Rico/8/34(H1N1)) infected in Kunming mouse assessed as intact columnar epithelium in bronchiole without inflammatory cell infiltration at 10 mg/kg/day, po qd for 4 days by hematoxylin and eosin staining based assay. In kind it is functional, organism-based. The conditions noted are these: A/Puerto Rico/8/1934(H1N1).

Series [6] is described as follows: Drug uptake in human A549 cell membranes at 20 uM after 4 hrs by DAPI staining based confocal microscopic analysis. In kind it is ADME. The settings on record: a549, 4 h. An outline of the steps:
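A549 cells incubated with 20 μM compound 4 h at 37 °C, then fixed and DAPI-stained. Compound intrinsic fluorescence located by confocal microscopy.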

The subject of series [7] is Influenza A virus. Description: Antiviral activity against Influenza A virus (A/Puerto Rico/8/34(H1N1)) infected in A549 cells assessed as reduction in nuclear import of viral RNP by measuring colocalization with viral NP in cytoplasm at 10 uM preincubated with virus at 37 degC for 1 hr followed by viral adsorption at 4 degC for 1 hr and subsequent infection in A549 cells measured at 2 to 4 hrs post infection by confocal microscopic method. In kind it is functional, cell-based. The conditions noted are these: A/Puerto Rico/8/1934(H1N1). The procedure, abridged: as §1

With `O=C(Nc1ccccc1Nc1c2ccccc2nc2c1[nH]c1ccccc12)c1cccc(B(O)O)c1`, the Activity entry in the series on A549 was “Non-Toxic”. The result in the series with Influenza A virus [1], in the series on Influenza A virus [5] and with Influenza A virus [7] was Active. Besides, the IC50 in the series on Influenza A virus [2] turned out to be 2.5 µM; in series [3], 3.7 µM. In series [4], the inhibition result was “inactive”. Besides, the Drug uptake entry in series [6] is given as “Active”.
